ChEMBL document CHEMBL4130564, “Indolylalkyltriphenylphosphonium Analogues Are Membrane-Depolarizing Mycobactericidal Agents” (ACS Med Chem Lett, 2017)
Activity calls are given as the source filed them. The rule behind the calls is not given here.

Columns and labels:
[1] = tested on: Mycobacterium tuberculosis; assay: Antibacterial activity against Mycobacterium bovis BCG ATCC 35734 after 5 days by broth dilution method; assay type: functional; conditions: BCG str. ATCC 35743, 120 h
Method in brief: (§1)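 Broth dilution; growth read by turbidity; MIC50 and MIC90 are the concentrations reducing growth by 50% and 90% relative to untreated controls; average of two or more separate determinations.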

[2] = tested on: Mycobacterium tuberculosis; assay: Bactericidal activity against Mycobacterium bovis BCG ATCC 35734 assessed as reduction in colony forming units at 4 uM after 1 to 5 days by time kill assay; assay type: functional, organism-based; conditions: BCG str. ATCC 35743
[3] = tested on: Mycobacterium tuberculosis; assay: Bactericidal activity against Mycobacterium bovis BCG ATCC 35734 assessed as increase in propidium iodide uptake at 4 uM after 1 to 5 days by flow cytometry; assay type: functional, organism-based; conditions: BCG str. ATCC 35743
Vero C1008 = assay: Cytotoxicity against African green monkey Vero E6 cells assessed as reduction in cell viability after 48 hrs by cell titre 96 aqueous one solution-based assay; conditions: Chlorocebus sabaeus, Vero C1008, 48 h
Method in brief: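 Vero cell viability was compared with untreated control cells. IC50 was taken as the concentration giving 50% loss of viability, averaged over two or more separate determinations.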

[4] = tested on: Mycobacterium tuberculosis; assay: Bactericidal activity against Mycobacterium bovis BCG ATCC 35734 assessed as reduction in colony forming units after 5 days; assay type: functional, BCG str. ATCC 35743; conditions: for MBC: Mycobacterium tuberculosis, BCG ATCC 35734, 120 h, read-out: MBC99.9
[5] = tested on: Mycobacterium tuberculosis; assay: Antibacterial activity against Mycobacterium tuberculosis H37Rv ATCC 27294 after 7 days by broth dilution method; assay type: functional; conditions: H37Rv ATCC 27294, 168 h; method in brief: as §1
[6] = Hemolytic activity against human RBC after 1 hr; assay type: ADME, cell-based, Erythrocyte; conditions: human red blood cells (erythrocytes)
Method in brief: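 Human red blood cells were exposed to compound, and lysis was scaled against Triton X-100 (2% v/v), taken as 100% hemolysis. HC50 was the concentration lysing 50% of cells, averaged over two or more separate determinations.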

[7] = tested on: Mycobacterium tuberculosis; assay: Bactericidal activity against Mycobacterium bovis BCG ATCC 35734 assessed as suppression of reductive capacity by measuring decrease in formazan formation after 0.5 to 1 hr by MTT reduction assay; assay type: functional, organism-based; conditions: BCG str. ATCC 35743
Method in brief: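 BCG cultures exposed to 0.2–100 μM for 30 min and 1 h, then MTT added; formazan production read at 595 nm against drug-free basal absorbance; CCCP 100 μM reference; representative of two independent experiments.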

[8] = tested on: Mycobacterium tuberculosis; assay: Bactericidal activity against Mycobacterium bovis BCG ATCC 35734 assessed as reduction in membrane potential by measuring red to green fluorescent ratio at 24 uM measured at 20 mins to 3 hrs by DiOC2-dye based fluorescence assay; assay type: functional, organism-based; conditions: BCG str. ATCC 35743
[9] = tested on: Mycobacterium bovis BCG str. ATCC 35743; assay: Inhibition of NDH2 in Mycobacterium bovis BCG ATCC 35734 assessed as reduction in oxygen consumption at 80 uM after 1 hr by methylene blue-based assay
Method in brief: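 Mid-log M. bovis BCG cultures in 7H9 medium were exposed to compound, then methylene blue was added (0.001%) and the tubes were incubated oxygen-free at 37 °C for […]. Oxygen use was read as methylene blue decolorization. Controls were medium-only tubes and drug-free culture.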

[10] = tested on: Mycobacterium tuberculosis; assay: Bactericidal activity against Mycobacterium bovis BCG ATCC 35734 assessed as reduction in membrane potential by measuring red to green fluorescent ratio at 0.08 uM measured at 20 mins to 3 hrs by DiOC2-dye based fluorescence assay; assay type: functional, organism-based; conditions: BCG str. ATCC 35743

Structure (SMILES)	MIC50 [1] [µM]	MIC90 [1] [µM]	further results
Fc1cccc2c1ccn2CCCCC[P+](c1ccccc1)(c1ccccc1)c1ccccc1	3	5	
COc1cccc2c1ccn2CCC[P+](c1ccccc1)(c1ccccc1)c1ccccc1	6	11	
O=[N+]([O-])c1ccc2ccn(CCC[P+](c3ccccc3)(c3ccccc3)c3ccccc3)c2c1	7	13	
Fc1cccc2c1ccn2CCC[P+](c1ccccc1)(c1ccccc1)c1ccccc1	6	12	
COc1ccc2c(ccn2CCCCC[P+](c2ccccc2)(c2ccccc2)c2ccccc2)c1	5	10	
CCCCCCCCn1cc(CN2CCC3(CCc4ccccc43)CC2)c2ccc(OC)cc21			Activity [2]: Active; Activity [3]: Active
O=[N+]([O-])c1cccc2c1ccn2CCC[P+](c1ccccc1)(c1ccccc1)c1ccccc1.[I-]	5	9	IC50 (Vero C1008): > 100 µM; MBC99 [4]: 25 µM; MBC [4]: 50 µM; MIC50 [5]: 22 µM; MIC90 [5]: 45 µM; HC50 at 1 h [6]: 230 µM
CCCCC[P+](c1ccccc1)(c1ccccc1)c1ccccc1	28	> 50	Activity [7]: inactive; Activity [8]: inactive
O=[N+]([O-])c1cccc2ccn(CCC[P+](c3ccccc3)(c3ccccc3)c3ccccc3)c12	2	4	
CSc1ccc2c(c1)N(CCC1CCCCN1C)c1ccccc1S2 (stereo unspecified)			inhibition [9]: Active
COc1ccc2ccn(CCCCC[P+](c3ccccc3)(c3ccccc3)c3ccccc3)c2c1	4	8	
COc1cccc2ccn(CCC[P+](c3ccccc3)(c3ccccc3)c3ccccc3)c12.[I-]	4	6	IC50 (Vero C1008): 34 µM; MBC99 [4]: 13 µM; MBC [4]: 25 µM; MIC50 [5]: 6 µM; MIC90 [5]: 20 µM; HC50 at 1 h [6]: > 300 µM
Fc1ccc2c(ccn2CCC[P+](c2ccccc2)(c2ccccc2)c2ccccc2)c1	8	17	
c1ccc(CCCCCC[P+](c2ccccc2)(c2ccccc2)c2ccccc2)cc1	5.2	11.6	
Fc1ccc2c(ccn2CCCCC[P+](c2ccccc2)(c2ccccc2)c2ccccc2)c1	3	5	
Fc1cccc2ccn(CCC[P+](c3ccccc3)(c3ccccc3)c3ccccc3)c12	5	12	
CO[C@H]1/C=C/O[C@@]2(C)Oc3c(C)c(O)c4c(O)c(c(/C=N/N5CCN(C)CC5)c(O)c4c3C2=O)NC(=O)/C(C)=C\C=C\[C@H](C)[C@H](O)[C@@H](C)[C@@H](O)[C@@H](C)[C@H](OC(C)=O)[C@@H]1C			Activity [10]: inactive
